# Hits are enriched below; roughly 1.4% of the tested compounds scored in any of these assays.
# CAL PDZ FP-1: blocks peptide binding to human CAL PDZ domain. Q9HD26. purified CAL PDZ, TMR-peptide fluorescence polarization, 1 h. inhibition, % at 20 µM. hit rate 0.02% among 330,000. AID 504414;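 active = highest replicate inhibition of at least 40%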;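 note: plate controls were DMSO neutral control wells for no effect and unlabeled competitor peptide control wells for full effect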
#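 System: tagged CAL PDZ domain. Schedule: 1 h room-temperature incubation prior to read. Signal: fluorescence polarization (mP). Measure: percent inhibition from loss of millipolarization.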
# CAL PDZ FP-2: blocks peptide binding to the human CAL PDZ domain | inhibition, % at 24.9 µM | Q9HD26 | AID 602252 | hit rate 0.92% among 300,000 | purified CAL PDZ, TMR-peptide fluorescence polarization, 1 h;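 active = mean inhibition of at least 30% with at least half of replicates also reaching 30%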;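 note: 0% = DMSO neutral control and 100% = excess unlabeled competitor peptide PRC23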
# ARNT-TACC3 inh: disrupts binding between human ARNT and TACC3; AlphaScreen His-ARNT PAS-B/GST-TACC3 binding, luminescence; TACC3 fragment carries E629A point mutation; hit rate 0.66% among 390,000; AID 623870; inhibition, % at 9.99 µM;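 active = mean inhibition of replicates at least 50% and at least half of replicates each reaching 50%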;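 note: 0% = complete ARNT plus TACC3 wells and 100% = ARNT alone without TACC3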
# Dyrk1A ADPGlo: Dyrk1A (rat) kinase inhibition | Q63470 | ADP-Glo luminescence, NFATc1 peptide | inhibition, % at 12.5 µM | hit rate 0.43% among 310,000; in the data active = inhibition above about 50%;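 note: plate controls were vehicle with enzyme for no effect and no enzyme for full effect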
# An asterisk follows results filed as active; x = no result given; + = active, no number.
SMILES,CAL PDZ FP-1,CAL PDZ FP-2,ARNT-TACC3 inh,Dyrk1A ADPGlo
O=C(NCCCn1ccnc1)C(=O)NCC1OCCCN1S(=O)(=O)c1ccc(F)cc1 (configuration not stated),-2,0,x,-7
CCN(CC)CCNC(=O)C(=O)Nc1ccc(C(=O)OC)cc1,-1,+,-4,3
Cc1oc(-c2ccc(Cl)cc2)nc1CS(=O)CC(=O)NCc1ccccc1 (configuration not stated),-2,3,x,-4
COc1cccc(/C=C2\SC(=S)N(CCCC(=O)N3CCCCC3CCO)C2=O)c1 (configuration not stated),0,88*,9,3
Cc1ccc(/C=N/NC(=O)CSc2nnc(-c3ccccc3)n2-c2ccc(Cl)cc2)o1,-1,70*,1,2
COc1ccc(NC(=S)N(CCCN2CCN(C)CC2)Cc2cccs2)cc1,0,x,85*,2
Nc1c(C(=O)Nc2ccccc2)nnn1-c1ccc2c(c1)OCCO2,-1,80*,29,4
CCN(CC)c1ccc(/C=C2\C(=O)N(c3nnc(C)c(=O)[nH]3)N=C2C)cc1,0,-4,60*,-3
O=[N+]([O-])c1cnccc1Nc1ccc(Cl)cc1,-1,75*,6,x
COc1ccccc1-c1nnc2n1N=C(C(C)(C)C)CS2,0,-1,-4,5
O=C(Cc1c(C(=O)O)[nH]c2ccccc12)NCCN1CCN(c2cccc(Cl)c2)CC1,0,62*,1,0
COc1cnc(-c2ccccn2)nc1Oc1ccc(Cl)c2ccccc12,-2,-4,17*,-5
CCc1ccc(NC(=S)Nn2cnnc2)cc1,16,63*,-2,7
O=c1c2ccccc2oc2cc(Br)ccc12,-1,89*,1,3
COc1cccc(CNC(=O)C(C)n2ccc3cc(S(=O)(=O)N4CCCC4)ccc32)c1 (configuration not stated),-1,42*,-3,7
O=C(NCc1ccccn1)c1cn(Cc2ccccc2)nn1,x,105*,-2,x
CNC(=O)C[C@H]1CC[C@H]2[C@@H](COc3ccc(NC(=O)C4CC4)cc3C(=O)N2C)O1,x,x,-6,x
O=C(Nc1ccc(Nc2ccccc2)cc1)c1cc([N+](=O)[O-])ccc1Cl,9,46*,2,11
O=C(/C=C/c1ccc(F)cc1)NC(=S)NNC(=O)c1cnccn1,0,-1,64*,-4
C[C@@H]1CN([C@@H](C)CO)C(=O)Cc2cc(NC(=O)Nc3ccc(F)cc3)ccc2O[C@@H]1CN(C)C(=O)Nc1cccc2ccccc12,x,x,-4,x
CC(C)CC#Cc1ccc2c(c1)O[C@@H](CN(C)C(=O)Cc1cccnc1)[C@H](C)CN([C@H](C)CO)S2(=O)=O,x,x,3,x
CCCn1c(C2CC(=O)N(c3ccc(C)cc3)C2)nc2ccccc21 (configuration not stated),-1,-3,-1,-3
O=C([C@@H]1[C@@H](CO)[C@@H]2Cn3c(ccc(C4=CCCC4)c3=O)[C@H]1N2C(=O)c1ccncc1)N1CCOCC1,x,x,-1,x
COCC(=O)Nc1ccc2c(c1)OC[C@H](C)N(Cc1cccc(F)c1)C[C@H](C)[C@H](OC)CN(C)C2=O,x,x,-4,x
Cc1ccc(S(=O)(=O)NCC2CCC(C(=O)NCCCN3CCOCC3)CC2)cc1 (configuration not stated),-4,39*,-8,-1
SMILES,CAL PDZ FP-1,CAL PDZ FP-2,ARNT-TACC3 inh,Dyrk1A ADPGlo
COc1cccc(C(=O)Nc2ccc3c(c2)C(=O)N(C)C[C@@H](OC)[C@H](C)CN(C)[C@@H](C)CO3)c1,x,x,-3,x
Cc1c(NC(=S)N/N=C/c2ccc(Br)cc2)c(=O)n(-c2ccccc2)n1C,-2,-1,3,-2
O=C(Cn1cc2c(n1)CCCC2)N1CCOCC1,0,-1,x,5
Cc1ccc(S(=O)(=O)N(C)C[C@H]2Oc3c(NC(=O)c4ccncc4)cccc3C(=O)N([C@@H](C)CO)C[C@H]2C)cc1,x,x,-3,x
COc1cc([N+](=O)[O-])cc(/C=N/NC(=O)C(O)(c2ccccc2)c2ccccc2)c1O,0,-3,30,-3
O=C(NCC[C@H]1CC[C@@H](NS(=O)(=O)c2cccc(F)c2)[C@H](CO)O1)C1CC1,x,x,-7,x
CCCCn1c(SCC(=O)N(CC)C2CCS(=O)(=O)C2)nc2cc(S(N)(=O)=O)ccc21 (configuration not stated),-3,-1,29,5

# Source: PubChem BioAssay
